Compound activity deposited in PubChem by several laboratories.
In the library only some 3% were active in any assay of this set; here they are far more common.
MEKK2mut PB1 HTS = signal of MEK5 binding to mutant human MEKK2 PB1 domain; bead flow cytometry, Alexa488-MEK5 binding to MEKK2 mutant; percent response, % at 10 µM; 0.35% of 290,000 active; AID 1530; in the data active means percent response above about 24%, passing the limit was not always enough
MEKK2 WT-MEK5 = raises or lowers MEK5 binding to wildtype human MEKK2 PB1 domain; Q9Y2U5; bead flow cytometry, Alexa488-MEK5 binding to MEKK2 WT; actives lie on both sides; binding response (% of control), % at 10 µM; 1.1% of 290,000 active; in the data active means binding response below about 67% or above about 130%
UCH37 DUB inh = blocks the human deubiquitinase UCH37; Q9Y5K5; purified proteasome/UCH37, Ub-AMC cleavage fluorescence; inhibition, % (no concentration beside the values); 0.33% of 330,000 active; AID 588478;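 active means mean inhibition over replicate wells above about 20%, limit read from the data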;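 further: 0% = compound-free wells with enzyme and 100% = wells lacking proteasome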
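assay system = human UCH37 enzyme supplied as purified proteasome complex | amount = proteasome at 0.15 nM in the dispensed enzyme solution | schedule = 30 min compound-proteasome preincubation then 25 min substrate reaction, room temperature | measured by = fluorescence, ex 355 nm, em 460 nm | benchmarks = no-proteasome wells (full inhibition) and compound-free wells (no inhibition)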
UBC13 polyUb = inhibitors of human UBC13 polyubiquitin chain formation; TR-FRET; inhibition, % at 20 µM; 0.47% of 330,000 active; AID 485273; in the data active means inhibition above about 45%, passing the limit was not always enough
Apaf-1 inh = human Apaf-1 inhibition; inhibition, % at 20 µM; O14727; reconstituted apoptosome caspase-3 activity, DEVD-Rh110 fluorescence; 0.71% of 330,000 active; active means inhibition of at least 40% at 20 µM;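 further: plate controls were DMSO wells for no effect and DEVD-CHO caspase inhibitor wells for full effect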
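Material: cell-free apoptosome with Apaf-1, procaspase-3 and caspase-9; Buffer or medium: Hepes pH 7.5 with detergent and BSA; Reagent: cytochrome c trigger plus (Z-DEVD)2-Rh110 caspase-3 substrate; Times: compound with Apaf-1, dATP, procaspase-3 30 min, then 50 min reaction, room temperature; Technique: Rh110 fluorescence intensity.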
MEKK3 PB1 HTS = modulators (inhibitors or enhancers) of MEK5 binding to human MEKK3 PB1 domain | Q99759 | bead-based flow cytometry, Alexa488-MEK5 binding to MEKK3; actives lie on both sides; 0 = blocked by unlabeled MEK5, 100 = vehicle | binding response (% of control), % at 10 µM | 1.4% of 290,000 active;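 active means binding response more than 3 SD above or below the average of its plate-row segment, actives on both sides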;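 further: Alexa488 bead fluorescence after subtracting the streptavidin-only scavenger bead signal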
Target sequence (Q99759 whole entry, looked up, the tested form may be a part): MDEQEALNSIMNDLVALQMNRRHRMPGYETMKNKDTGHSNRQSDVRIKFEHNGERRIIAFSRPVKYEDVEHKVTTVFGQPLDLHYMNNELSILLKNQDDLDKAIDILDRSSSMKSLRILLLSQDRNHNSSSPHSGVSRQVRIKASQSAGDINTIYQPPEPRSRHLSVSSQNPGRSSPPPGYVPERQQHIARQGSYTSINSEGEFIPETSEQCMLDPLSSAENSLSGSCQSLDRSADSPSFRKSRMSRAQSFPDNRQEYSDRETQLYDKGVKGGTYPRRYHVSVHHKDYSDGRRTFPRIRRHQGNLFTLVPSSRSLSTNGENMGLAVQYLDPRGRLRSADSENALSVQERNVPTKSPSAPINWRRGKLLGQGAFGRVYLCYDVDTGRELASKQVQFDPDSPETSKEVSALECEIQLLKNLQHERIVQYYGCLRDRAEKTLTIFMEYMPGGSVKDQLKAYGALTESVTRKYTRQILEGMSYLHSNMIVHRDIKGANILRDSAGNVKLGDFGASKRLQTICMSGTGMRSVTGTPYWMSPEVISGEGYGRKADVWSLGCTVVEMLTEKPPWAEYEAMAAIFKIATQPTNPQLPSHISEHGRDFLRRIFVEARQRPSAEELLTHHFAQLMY
Apaf-1 inh conf = confirmation of Apaf-1 inhibitors; reconstituted apoptosome, caspase-3 DEVD-Rh110 fluorescence; shares compounds with Apaf-1 inh; 25% of 1,800 active; AID 504614; inhibition, % at 20 µM;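 active means mean inhibition of at least 40% at 20 µM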;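 further: plate controls were DMSO wells for no effect and DEVD-CHO caspase inhibitor control wells for full effect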
Rh110 quench = counter-screen for Apaf-1 inhibitors: fluorescence interference; activation (fluorescence interference), % at 20 µM; 1,800 tested, under 10 active; shares compounds with Apaf-1 inh; Rh110 fluorescence interference, quenched caspase reaction;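 active means signal rise of 40% or more at 20 µM, treated as a fluorescence artifact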
Apaf1 inh interf = counter-screen for Apaf-1 inhibitors: fluorescence interference, dose response | shares compounds with Apaf-1 inh | fluorescence interference counterscreen, Apaf-1 assay format | IC50, µM | 460 tested, under 10 active | AID 588538; call rule not given here
Starred values were filed as active, the others as inactive; / = not tested or not shown; ! = a repeat was not active.

SMILES | MEKK2mut PB1 HTS | MEKK2 WT-MEK5 | UCH37 DUB inh | UBC13 polyUb | Apaf-1 inh | MEKK3 PB1 HTS | Apaf-1 inh conf | Rh110 quench | others
Nc1ccc(C(=O)N/N=C/c2cccc(Oc3ccccc3)c2)cc1 | 0 | 102 | / | -4 | -64 | 101 | / | /
COc1ccc2c(c1)CC/C(=C\Nc1ccc3c(c1)OCO3)C2=O | -3 | 95 | 1 | -28 | 78* | 98 | 47* | 4 | Apaf1 inh interf=>100
NNC(=O)c1nc[nH]c1C(=O)Nc1ccccn1 | -3 | 93 | / | -4 | 1 | 96 | / | /
O=C(NC1CC1)c1sc2ccccc2c1Cl | 1 | 97 | 4 | -3 | 1 | 98 | / | /
Cc1cc[n+](C2=C([O-])c3ccccc3C(=O)/C2=N\S(=O)(=O)c2cccs2)cc1C | 3 | 104 | 7 | -111 | 31 | 98 | / | /
S=C(Nc1cccc2ccccc12)Nc1cccc2ccccc12 | / | / | -2 | / | / | / | / | /
CC1CCCCN1CC(=O)Nc1sccc1C#N (stereo not given) | -6 | 95 | 1 | -1 | -8 | 91 | / | /
CCCCN(CCCC)CCCNC(=O)C1CC(c2ccc(C(F)(F)F)cc2)=NO1 (stereo not given) | 6 | 101 | 1 | 16 | -2 | 99 | / | /
CCNC(=S)N1CCn2cccc2C1c1ccc(F)cc1 (stereo not given) | -3 | 97 | 2 | 7 | 11 | 96 | / | /
CCC(=O)NC1=C(Cl)C(=O)C(NC(=O)CC)=C(Cl)C1=O | -1 | 100 | / | -41 | 71* | 94 | 11 | 1
O=C(COC(=O)c1cccnc1Nc1cccc(C(F)(F)F)c1)NCCN1C(=O)CSC1=O | 2 | 100 | -1 | 5 | 13 | 102 | / | /
COc1ccc(/C=C2/C(=O)N(c3cccc(F)c3)N=C2C)c(OC)c1 | 0 | 102 | 4 | -22 | 90* | 99 | 17 | 2
CN1CCc2cccc3c2[C@H]1Cc1ccc(O)c(O)c1-3 | 3 | 100 | -4 | 4 | 42*! | 88 | 6 | 7
CCn1c(C)c(C)c2cc(C(=O)NCCCN3CCOCC3)ccc21 | 7 | 113 | 2 | 6 | 4 | 103 | / | /
O=C(NC1CC2CCCC(C1)N2C(=O)Nc1ccc(Cl)c(C(F)(F)F)c1)C1CC1 (stereo not given) | -6 | 94 | 2 | 2 | 9 | 96 | / | /
COc1ccc(Cn2c(N)c(C#N)c3nc4ccccc4nc32)cc1 | / | / | / | -19 | 50* | / | 12 | 0
CC(C)CCNC(=O)C1CCC(=O)N1C(C)C (stereo not given) | 1 | 104 | 2 | 2 | -15 | 101 | / | /
O=C1/C(=C/Nc2ccc3c(c2)OCO3)CCc2ccccc21 | 5 | 93 | -7 | -43 | 45* | 98 | 32 | 5
CC(=O)C1=C(O)C(=O)N(CCc2c[nH]c3ccccc23)C1c1ccco1 (stereo not given) | -3 | 98 | 12 | -37 | 43* | 99 | -1 | 5
O=C(Cc1cc(=O)[nH][nH]1)N/N=C/c1c(F)cccc1Cl | -5 | 98 | / | -9 | 25 | 103 | / | /
CC(=O)C1CCC2C3CCC4=CC(=O)C=CC4(C)C3C(=O)CC12C (stereo not given) | / | / | 1 | / | / | / | / | /
Cc1ccc2nc(CSc3nnc(-c4ccco4)n3-c3ccccc3)cc(=O)n2c1 | 4 | 101 | -1 | -6 | -4 | 101 | / | /
COC(=O)C1=C(C)NC2=C(C(=O)CCC2)C1c1coc2ccccc2c1=O (stereo not given) | -3 | 103 | -3 | -7 | 5 | 99 | / | /
O=C1CCCC2=C1C(c1ccc(Br)cc1)c1c([nH]c(=S)[nH]c1=O)N2 (stereo not given) | -8 | 97 | 2 | 37 | 0 | 97 | / | /
Cc1nc2nc(SCC(=O)c3ccc([N+](=O)[O-])cc3)[nH]c2cc1Br | -5 | 86 | 2 | -2 | 10 | 95 | / | /
SMILES | MEKK2mut PB1 HTS | MEKK2 WT-MEK5 | UCH37 DUB inh | UBC13 polyUb | Apaf-1 inh | MEKK3 PB1 HTS | Apaf-1 inh conf | Rh110 quench | others
Cc1[nH][nH]c(=O)c1C(c1c(C)[nH][nH]c1=O)c1cn(Cc2ccc(F)cc2)c2ccccc12 | 0 | 104 | 12 | / | / | 98 | / | /
O=C(N/N=C/c1ccc(-c2ccccc2[N+](=O)[O-])o1)c1cccnc1 | 7 | 103 | / | -46 | 79* | 102 | 43* | 18 | Apaf1 inh interf=>100
COc1ccc(CNC(=O)C/C(C)=N/NC(=O)c2cc(OC)cc(OC)c2)cc1 | -2 | 103 | / | 4 | -2 | 99 | / | /
COc1cc(Cn2c(N)c(C#N)c3nc4ccccc4nc32)cc(OC)c1 | / | / | -194 | 22 | 58* | / | 18 | 4
CCN(CC)CCN(C(=O)c1ccc2c(c1)CCCC2)c1nc2ccc(OC)cc2s1 | 18 | 130 | 3 | 4 | 61* | 106 | 19 | 7
O=C1c2ccccc2[C@@H]2C[C@@H](O)[C@H](Nc3cccc4ccccc34)CCN12 | / | / | -17 | / | 53* | / | 28 | 8
CCc1cc(=O)oc2c(C)c(OC(C)C(=O)NCC3CCC(C(=O)O)CC3)ccc12 (stereo not given) | 5 | 104 | -24 | -8 | 1 | 104 | / | /
O=C(COC(=O)c1cc(Cl)ccc1Cl)NCCN1C(=O)CSC1=O | 0 | 112 | 3 | -3 | 43* | 111 | 10 | -3
Clc1ccc(OCCSc2nnnn2C2CCCCC2)cc1 | 5 | 99 | -2 | 0 | 65* | 99 | 12 | 1
Cc1ncc(CO)c(/C=N/NC(=S)Nc2cccc(Cl)c2)c1O | -1 | 93 | / | 22 | -8 | 101 | / | /
CCOc1ccccc1NC(=O)c1cc(-c2ccccn2)nc2ccccc12 | / | / | 1 | -8 | 53* | / | 15 | 7
Cc1ccc(NC2=C(NC(=O)c3ccccc3)C(=O)c3ccccc3C2=O)cc1Cl | 12 | 114 | 19 | -119 | 67* | 96 | 64* | 7 | Apaf1 inh interf=>100
Cc1ccc(NC2=C(N3CCCCC3)C(=O)c3ccccc3C2=O)cc1 | -1 | 96 | 23* | -44 | 81* | 95 | 95* | 3 | Apaf1 inh interf=>100
CCCN(CC1CC1)c1nc(N)c2c(N)nc(OC)cc2c1C#N | -2 | 98 | -115 | -3 | 93* | 99 | 6 | 1
c1coc(CN2CN=C(Nc3nc4ccccc4s3)NC2)c1 | 1 | 106 | 1 | -15 | 15 | 104 | / | /
C#CCOCCOCCOCCNc1nc(N2CCN(C(=O)Cn3cc(CCCCN)nn3)CC2)nc(N2CCN(C(=O)[C@H](CCCCN)n3cc(CCCC)nn3)CC2)n1 | / | / | -1 | 41 | 41* | / | 4 | -7
CCOc1ccc(OCCSc2ccc(S(=O)(=O)N3CCN(C)CC3)cn2)cc1 | / | / | 1 | 37 | 55* | / | 18 | 5
